Assay outcomes as filed in PubChem.
PG9 binder = binders of HIV-1 gp120 antibody PG9, primary screen, biochemical, TR-FRET. HIV-1 gp120 / PG9 antibody interaction. 360,000 compounds, 0.43% hits. inhibition, % at 6.7 µM. TR-FRET gp120-PG9 antibody binding; in the data active means inhibition above about 8.5%
NR2E3 ag-1 = inhibitors of NR2E3-RetCOR corepressor binding, primary screen, NR2E3 agonist project, biochemical, TR-FRET, GST-NR2E3, biotin-RetCOR; Photoreceptor-specific nuclear receptor (Homo sapiens), Q9Y5X4; 1536-well; inhibition of corepressor binding, % at 4.78 µM; 320,000 compounds, 0.12% hits; AID 2300, 2010;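 active means percent inhibition above the cutoff of mean plus 3 SD of all tested compounds, set per screening campaign, cut at about 20% in these data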
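Assay system: NR2E3–RetCOR corepressor complex. Quantity: 1.35 nM GST-NR2E3. Buffer or medium: pH 7.5 Tris-based buffer. Reagent: biotinylated RetCOR corepressor at 7 nM final. Schedule: 5 h at 4 °C. Detection: TR-FRET, emission read at 617 and 671 nm. Replicates: one well per compound, singlicate testing.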
NR1D1 modulator = modulators of Rev-erb alpha DNA binding, primary screen, biochemical, FITC-DNA, fluorescence polarization, uHTS. Nuclear receptor subfamily 1 group D member 1 (Homo sapiens), P20393. Rev-erbα–FITC-DNA binding, 90 min. activity, % at 10 µM. 370,000 compounds, 0.79% hits. AID 1259318, 2017;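 active means activity above about 14%, limit read from the data; passing the limit was not always enough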
MC4R antag cAMP = MC4R antagonists of cAMP signaling, primary screen, cell-based, TR-FRET, antagonist arm of biased-ligand search. Melanocortin receptor 4 (Homo sapiens), P32245. MC4R-expressing cells, MTII-stimulated cAMP, LANCE TR-FRET. inhibition, % at 6.5 µM. 360,000 compounds, 0.48% hits. AID 540295, 2011;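 active means inhibition above its plate's cutoff, the mean of tested wells on that plate plus 3 SD, cut at about 29% in these data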
Target sequence (P32245 whole entry, looked up): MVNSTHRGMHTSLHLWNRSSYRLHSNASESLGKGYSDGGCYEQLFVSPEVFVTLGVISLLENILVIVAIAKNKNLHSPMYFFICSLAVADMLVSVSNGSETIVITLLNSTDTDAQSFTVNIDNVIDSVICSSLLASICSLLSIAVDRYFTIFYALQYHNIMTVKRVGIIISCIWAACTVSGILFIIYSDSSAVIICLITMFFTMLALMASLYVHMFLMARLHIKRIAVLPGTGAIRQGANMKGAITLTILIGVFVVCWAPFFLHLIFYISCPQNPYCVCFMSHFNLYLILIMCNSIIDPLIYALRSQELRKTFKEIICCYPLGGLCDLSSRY
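Assay system: human MC4R-expressing U2OS cells; reagent: Melanotan II stimulation of cells; dosing: 6.5 µM single dose; timing: compound 30 min, challenge 1 h, detection 1 h; signal: TR-FRET cAMP assay; replicates: one well per compound, no replicates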
NR2E3 ag-2 = NR2E3 agonists in two-hybrid cells, primary screen, cell-based, luminescence, CHO-S, Gal4-NCOR/VP16-NR2E3; Photoreceptor-specific nuclear receptor (Homo sapiens), Q9Y5X4; luciferase; inhibition of corepressor binding, % at 3.98 µM; 360,000 compounds, 0.35% hits; AID 602229, 2012;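 active means inhibition above the mean of all tested compounds plus 3 SD, cut at about 70% in these data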;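 further: higher means lower luciferase signal from less NR2E3 corepressor binding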
MC4R ag barr = MC4R agonists recruiting beta-arrestin, primary screen, cell-based, luminescence, agonist arm of biased-ligand search | Melanocortin receptor 4 (Homo sapiens), P32245 | activation, % at 8.9 µM | AID 540308, 2011 | U2OS MC4R beta-arrestin complementation; percent of melanotan II response, DMSO zero | 360,000 compounds, 0.98% hits;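 active means activation above a per-plate cutoff, the mean activation of sample wells on that plate plus 3 SD, cut at about 8% in these data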
MC4R barr conf = MC4R beta-arrestin agonists, retest, confirmation, cell-based, luminescence, U2OS. shares compounds with MC4R ag barr. U2OS MC4R beta-arrestin recruitment; scaled DMSO 0%, Melanotan II 100%. activation, % at 8.9 µM. 2,400 compounds, 31% hits;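 active means mean activation across replicates above the hit cutoff set in the earlier primary screen, cut at about 8% in these data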
MOR-DOR barr ag = agonists of MOR-DOR heterodimerization, counter-screen for MC4R biased agonist project, cell-based, luminescence | U2OS PathHunter beta-arrestin, beta-gal luminescence; percent of deltorphin B response, DMSO zero | shares compounds with MC4R ag barr | activation, % at 9.2 µM | 2,400 compounds, 5.8% hits;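 active means mean activation across replicates exceeds the hit threshold derived in the earlier primary screen, cut at about 18% in these data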
Of the large screens only hits and unclear results are named; the others gave an inactive call (follow-up assays come after a bar, where shown). In the library only some 2.7% were active in any assay of this set; here they are far more common.

COc1ccc(-n2cccc2/C=C2/NC(=O)N(c3cccc(Cl)c3)C2=O)cc1	MC4R ag barr 14 | MC4R barr conf inactive | MOR-DOR barr ag inactive
CCOCCCNS(=O)(=O)c1ccc(NC(=O)c2ccc([N+](=O)[O-])cc2Cl)cc1	none
COc1ccc(S(=O)(=O)N2CCOC2CNC(=O)C(=O)NCCc2ccccc2OC)cc1C (centres undefined)	none
O=c1c2ccccc2nc(SCc2nc3ccccc3s2)n1Cc1ccco1	MC4R ag barr 11 | MC4R barr conf inactive | MOR-DOR barr ag inactive
O=C(CSc1nnc(COc2ccc(Cl)cc2)n1Cc1ccco1)c1ccccc1F	MC4R ag barr 22 | MC4R barr conf inactive | MOR-DOR barr ag inactive
NC1=NC(=O)/C(=C/c2cn(Cc3ccccc3)c3ccccc23)S1	MC4R ag barr 11 | MC4R barr conf inactive | MOR-DOR barr ag inactive
Cc1ccccc1NC(=O)c1nnn(-c2ccc3c(c2)OCCO3)c1N	none
O=[N+]([O-])c1ccc2c(c1)C(=Nc1ccccc1)c1ccccc1-2	MC4R ag barr 11 (no result: NR2E3 ag-1) | MC4R barr conf inactive | MOR-DOR barr ag inactive
Cc1ccc(N=c2c([N+](=O)[O-])nn(-c3ccccc3)n2O)c(C)c1	none
Cc1cccc(Cn2cc3c(=O)n(Cc4cccc(F)c4)nc-3c3ccccc32)c1	MC4R ag barr 17 | MC4R barr conf inactive | MOR-DOR barr ag inactive
CCOc1ccc(S(=O)(=O)Nc2ccc(C(=O)N3CCCC3)cc2)cc1	none
COc1ccc(CNC(=S)Nc2ccc3nc(N4CCOCC4)cc(C)c3c2)cc1	MC4R ag barr 41 | MC4R barr conf 11 | MOR-DOR barr ag inactive
O=C(N/N=C/c1ccc2c(c1)OCO2)C(=O)Nc1cccc(Cl)c1	none
CC(C)N1C(=O)S/C(=C/c2ccc(Sc3nc4ccccc4[nH]3)o2)C1=O	none
O=C(NCc1cccc2ccccc12)Nc1ccccc1	none
Cc1cc(-c2ccc(S(=O)(=O)N(C)Cc3ccccc3)cc2)on1	MC4R ag barr 25 | MC4R barr conf inactive | MOR-DOR barr ag inactive
O=c1c2ccccc2nnn1CSc1nnc(Nc2ccccc2)s1	MC4R ag barr 10 | MC4R barr conf inactive | MOR-DOR barr ag inactive
CC(C)(C)OC(=O)CNC(=O)c1nc[nH]c1C(=O)N1CCN(c2ccccc2)CC1	none
CCn1nc(NC(=O)c2cccnc2)c2cc3cccc(C)c3nc21	MC4R ag barr 17 | MC4R barr conf inactive | MOR-DOR barr ag inactive
Clc1ccc(OCc2nn3c(-c4ccco4)nnc3s2)c(Cl)c1	MC4R ag barr 21 | MC4R barr conf inactive | MOR-DOR barr ag inactive
COC(=O)c1cc(NC(=O)Nc2cccc(Cl)c2)ccc1Cl	none
CN(C)CCNC(=O)c1cccc(-c2cnc3c(NC=O)cc(/C=C/c4ccccc4)cn23)c1	MC4R ag barr 17 (no result: NR2E3 ag-1) | MC4R barr conf inactive | MOR-DOR barr ag inactive
COc1ccc(NC(=O)C2CC(c3ccccc3Cl)=NO2)cc1 (centres undefined)	none
CC(C)(C)C1CCc2onc(C(=O)Nc3ccc4c(c3)OCO4)c2C1 (centres undefined)	MC4R ag barr 12 | MC4R barr conf inactive | MOR-DOR barr ag inactive
COCCCNC(=O)c1c(N)n(/N=C/c2cccnc2)c2nc3ccccc3nc12	MC4R ag barr 10 | MC4R barr conf inactive | MOR-DOR barr ag inactive
Cc1ccc(N=Nc2ccc(O)c3ncccc23)cc1C	none
Cc1ccc(NC(=O)c2ccc(NCC3CCCO3)c([N+](=O)[O-])c2)cc1Cl (centres undefined)	MC4R ag barr 34 | MC4R barr conf 13 | MOR-DOR barr ag 21
Cc1ccc(C)c(S(=O)(=O)N2CCCC2CNC(=O)C(=O)NCc2ccccc2)c1 (centres undefined)	none
COc1ccc(CNC(=O)Cn2nc([N+](=O)[O-])c(Br)c2C)cc1	none
Clc1ccc(OCc2nnc(SCc3nc4ccccc4[nH]3)n2Cc2ccco2)cc1	none
CCc1sc(C(=O)Nc2ccc(N3CCOCC3)cc2)cc1C	none (no result: NR2E3 ag-1)
O=C(c1ccccc1)c1ccc2nc(-c3ccc(NC(=O)c4ccccc4F)cc3)[nH]c2c1	MC4R ag barr 12 | MC4R barr conf inactive | MOR-DOR barr ag inactive
CCc1ccc(OCCNc2cc(N3CCNC(C)C3)ccc2[N+](=O)[O-])cc1 (centres undefined)	MC4R ag barr 11 | MC4R barr conf 23 | MOR-DOR barr ag inactive
O=C(N=Nc1c(O)[nH]c2ccc(F)cc12)c1ccc(NS(=O)(=O)c2cccs2)cc1	none
CCNc1nc(NCC)nc(NS(=O)(=O)c2ccc(N)cc2)n1	none
O=C(O)CSc1nnc2c(n1)[nH]c1ccccc12	none
Cc1ccc(C)c(N2CCN(S(=O)(=O)c3ccc4[nH]c(=O)ccc4c3)CC2)c1	MC4R ag barr 17 | MC4R barr conf inactive | MOR-DOR barr ag inactive
O=C1CSC(=Nc2ccc(Cl)cc2)N1Cc1ccco1	none
CCS(=O)(=O)c1nc(S(=O)(=O)c2ccc(C)cc2)c(N2CCC3(CC2)OCCO3)s1	none
O=c1cc(O)c2sc3nc(C(F)(F)F)c4c(c3c2[nH]1)CCCCC4	none
O=CNc1cc(-c2ccc(C(=O)NC3CC3)cc2)cn2c(-c3ccccc3)cnc12	none (no result: NR2E3 ag-1)
O=C1/C(=C/c2cccc([N+](=O)[O-])c2)CSc2ccc(Cl)cc21	MC4R ag barr 11 | MC4R barr conf inactive | MOR-DOR barr ag inactive
Cc1nc2c(sc(=S)n2Cc2ccco2)c(=O)n1CC(=O)Nc1cc(F)ccc1F	MC4R ag barr 12 | MC4R barr conf inactive | MOR-DOR barr ag inactive
